According to ChEMBL document CHEMBL1148329, “Synthesis and structure-activity studies on N-[5-(1H-imidazol-4-yl)-5,6,7,8-tetrahydro-1-naphthalenyl]methanesulfonamide, an imidazole-containing alpha(1A)-adrenoceptor agonist” (J Med Chem, 2004):

Tests used:
[1] = target: T1, Alpha-1A adrenergic receptor (Bos taurus, UniProt P18130); assay: In vitro binding affinity towards alpha-1A adrenergic receptor of bovine clone in radioligand binding assay
T1 sequence (P18130 whole entry): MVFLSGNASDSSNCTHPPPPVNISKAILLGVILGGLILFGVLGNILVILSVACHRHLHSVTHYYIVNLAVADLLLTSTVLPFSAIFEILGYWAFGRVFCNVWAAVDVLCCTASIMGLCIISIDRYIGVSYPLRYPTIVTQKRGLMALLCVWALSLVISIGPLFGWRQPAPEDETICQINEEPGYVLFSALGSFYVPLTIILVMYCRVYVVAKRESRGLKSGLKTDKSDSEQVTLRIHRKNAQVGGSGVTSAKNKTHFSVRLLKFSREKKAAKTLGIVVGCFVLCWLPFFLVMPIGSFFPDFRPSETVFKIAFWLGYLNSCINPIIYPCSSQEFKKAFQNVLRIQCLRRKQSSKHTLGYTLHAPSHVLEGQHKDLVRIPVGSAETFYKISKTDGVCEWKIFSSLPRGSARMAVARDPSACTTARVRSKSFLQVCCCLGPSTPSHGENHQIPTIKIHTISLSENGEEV

[2] = target: Alpha adrenergic receptor 1A and 1B (Rattus norvegicus) (UniProt P15823+P43140); assay: Selectivity is ratio of pKi (binding affinity) of alpha-1B receptor to that of alpha-1A receptor.; format: protein assay
Chain of Alpha adrenergic receptor 1A and 1B (Rattus norvegicus) (P43140 whole entry, looked up, one chain of several): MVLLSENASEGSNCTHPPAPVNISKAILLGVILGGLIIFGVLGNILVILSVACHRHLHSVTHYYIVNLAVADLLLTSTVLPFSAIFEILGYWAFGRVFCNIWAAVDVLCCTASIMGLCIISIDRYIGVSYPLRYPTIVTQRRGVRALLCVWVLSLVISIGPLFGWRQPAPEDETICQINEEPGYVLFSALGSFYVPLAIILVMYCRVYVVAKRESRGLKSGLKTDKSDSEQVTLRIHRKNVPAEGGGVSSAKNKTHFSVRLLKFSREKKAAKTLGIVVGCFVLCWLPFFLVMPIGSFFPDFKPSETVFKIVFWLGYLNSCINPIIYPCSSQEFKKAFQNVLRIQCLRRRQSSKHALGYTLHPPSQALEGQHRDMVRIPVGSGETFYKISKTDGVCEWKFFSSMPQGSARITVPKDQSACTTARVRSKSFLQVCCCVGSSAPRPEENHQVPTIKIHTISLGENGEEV

[3] = target: Alpha adrenergic receptor 1A and 1D (Rattus norvegicus) (UniProt P23944+P43140); assay: Selectivity is ratio of pKi (binding affinity) of Alpha-1D to that of alpha1A; format: protein assay
[4] = target: T2, Alpha-2A adrenergic receptor (Homo sapiens, UniProt P08913); assay: In vitro binding affinity towards alpha-2A adrenergic receptor of human clone in radioligand binding assay
T2 sequence (P08913 whole entry): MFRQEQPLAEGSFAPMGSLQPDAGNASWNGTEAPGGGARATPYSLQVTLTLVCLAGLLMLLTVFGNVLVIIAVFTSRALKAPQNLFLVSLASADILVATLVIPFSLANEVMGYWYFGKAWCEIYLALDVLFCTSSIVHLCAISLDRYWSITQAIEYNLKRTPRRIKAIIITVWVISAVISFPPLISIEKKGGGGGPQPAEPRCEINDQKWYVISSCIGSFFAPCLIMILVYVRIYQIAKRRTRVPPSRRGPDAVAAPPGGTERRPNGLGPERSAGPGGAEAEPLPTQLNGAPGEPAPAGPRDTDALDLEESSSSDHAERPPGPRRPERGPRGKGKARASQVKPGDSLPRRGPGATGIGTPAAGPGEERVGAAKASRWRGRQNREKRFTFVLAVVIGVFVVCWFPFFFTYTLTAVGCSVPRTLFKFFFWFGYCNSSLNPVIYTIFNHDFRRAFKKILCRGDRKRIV

[5] = target: T3, Alpha-1D adrenergic receptor (Rattus norvegicus, UniProt P23944); assay: In vitro binding affinity towards alpha-1D adrenergic receptor of rat clone in radioligand binding assay
T3 sequence (P23944 whole entry): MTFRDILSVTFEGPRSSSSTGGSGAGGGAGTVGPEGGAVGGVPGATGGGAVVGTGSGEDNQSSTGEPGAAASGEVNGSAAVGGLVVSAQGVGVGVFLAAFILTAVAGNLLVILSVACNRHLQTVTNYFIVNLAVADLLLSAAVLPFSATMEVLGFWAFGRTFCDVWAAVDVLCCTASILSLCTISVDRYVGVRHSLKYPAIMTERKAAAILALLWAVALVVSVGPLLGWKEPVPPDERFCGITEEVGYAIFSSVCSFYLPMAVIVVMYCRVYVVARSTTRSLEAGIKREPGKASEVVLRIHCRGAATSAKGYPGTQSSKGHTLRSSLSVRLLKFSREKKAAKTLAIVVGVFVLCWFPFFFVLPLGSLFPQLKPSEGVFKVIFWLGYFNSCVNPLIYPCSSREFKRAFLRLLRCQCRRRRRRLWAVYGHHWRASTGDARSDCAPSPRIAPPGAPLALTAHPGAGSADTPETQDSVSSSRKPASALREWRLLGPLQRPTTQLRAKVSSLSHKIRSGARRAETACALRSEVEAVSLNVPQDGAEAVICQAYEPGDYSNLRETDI
How it was run: (§1)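 Radioligand binding at α1 subtypes: α1A from rat submaxillary gland, α1B hamster clone, α1D rat clone. Run essentially per an earlier method.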

[6] = target: T4, Alpha-1B adrenergic receptor (Mesocricetus auratus, UniProt P18841); assay: In vitro binding affinity towards alpha-1B adrenergic receptor of hamster clone in radioligand binding assay; format: single protein; how it was run: as §1
T4 sequence (P18841 whole entry): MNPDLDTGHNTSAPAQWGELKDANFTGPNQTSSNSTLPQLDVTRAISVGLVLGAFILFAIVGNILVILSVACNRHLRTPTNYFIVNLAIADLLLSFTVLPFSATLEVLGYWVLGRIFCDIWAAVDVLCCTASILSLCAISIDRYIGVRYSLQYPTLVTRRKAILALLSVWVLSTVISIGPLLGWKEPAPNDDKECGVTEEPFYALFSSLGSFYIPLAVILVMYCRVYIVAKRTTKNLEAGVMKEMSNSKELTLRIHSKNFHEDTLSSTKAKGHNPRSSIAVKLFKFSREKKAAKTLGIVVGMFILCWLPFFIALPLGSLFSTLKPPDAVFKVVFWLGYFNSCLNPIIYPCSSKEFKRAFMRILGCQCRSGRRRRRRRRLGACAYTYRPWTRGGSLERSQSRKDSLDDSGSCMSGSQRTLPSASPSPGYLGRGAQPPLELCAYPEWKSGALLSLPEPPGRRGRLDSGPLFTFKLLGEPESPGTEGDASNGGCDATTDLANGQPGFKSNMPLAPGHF

Rattus norvegicus = species: Rattus norvegicus; assay: Relative affinities for alpha2B and alpha1A receptors
[7] = Relative affinities for alpha-2a and alpha-1A receptors
[8] = target: T5, Alpha-2B adrenergic receptor (Rattus norvegicus, UniProt P19328); assay: In vitro binding affinity towards alpha-2B adrenergic receptor of rat neonatal lung in radioligand binding assay
T5 sequence (P19328 whole entry): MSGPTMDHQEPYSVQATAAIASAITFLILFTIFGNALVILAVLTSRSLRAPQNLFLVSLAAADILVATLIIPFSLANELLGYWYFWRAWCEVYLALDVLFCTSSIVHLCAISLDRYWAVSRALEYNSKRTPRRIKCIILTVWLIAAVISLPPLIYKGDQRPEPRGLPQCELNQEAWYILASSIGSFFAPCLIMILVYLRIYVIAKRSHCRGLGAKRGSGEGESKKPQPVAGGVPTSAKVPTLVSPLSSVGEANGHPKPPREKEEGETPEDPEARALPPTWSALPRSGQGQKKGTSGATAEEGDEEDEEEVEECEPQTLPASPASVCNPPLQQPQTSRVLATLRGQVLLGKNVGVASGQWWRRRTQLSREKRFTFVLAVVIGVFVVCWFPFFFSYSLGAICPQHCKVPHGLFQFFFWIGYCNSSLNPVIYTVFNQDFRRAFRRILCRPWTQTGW

[9] = target: T6, Alpha-1A adrenergic receptor (Oryctolagus cuniculus) (UniProt O02824); assay: Efficacy relative to phenylephrine (PE) to constrict tissue containing the alpha-1A adrenergic receptor in rabbit urethra; format: functional, tissue-based
T6 sequence (whole entry): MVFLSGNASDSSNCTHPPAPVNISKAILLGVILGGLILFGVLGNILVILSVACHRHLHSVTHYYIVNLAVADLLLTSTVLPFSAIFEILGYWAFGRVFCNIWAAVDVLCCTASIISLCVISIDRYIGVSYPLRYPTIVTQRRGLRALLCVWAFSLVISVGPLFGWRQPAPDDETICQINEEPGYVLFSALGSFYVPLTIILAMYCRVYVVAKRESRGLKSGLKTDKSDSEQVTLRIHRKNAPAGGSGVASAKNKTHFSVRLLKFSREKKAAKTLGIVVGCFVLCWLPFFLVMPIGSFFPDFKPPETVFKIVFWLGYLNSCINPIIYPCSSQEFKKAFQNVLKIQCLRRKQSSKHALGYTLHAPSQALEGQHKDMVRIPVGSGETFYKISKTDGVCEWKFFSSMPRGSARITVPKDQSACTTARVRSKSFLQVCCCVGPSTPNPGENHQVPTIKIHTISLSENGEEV
How it was run: (§2)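 α1-agonist dose–response curves in isolated tissue: rabbit urethra (α1A), rat spleen (α1B), rat aorta (α1D). Agonist potency and efficacy read from the concentration–response curves.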

[10] = target: T7, Alpha-1B adrenergic receptor (Rattus norvegicus) (UniProt P15823); assay: Efficacy relative to phenylephrine (PE) constriction of rat spleen containing alpha-1B adrenergic receptor; format: functional, tissue-based; how it was run: as §2
T7 sequence (whole entry): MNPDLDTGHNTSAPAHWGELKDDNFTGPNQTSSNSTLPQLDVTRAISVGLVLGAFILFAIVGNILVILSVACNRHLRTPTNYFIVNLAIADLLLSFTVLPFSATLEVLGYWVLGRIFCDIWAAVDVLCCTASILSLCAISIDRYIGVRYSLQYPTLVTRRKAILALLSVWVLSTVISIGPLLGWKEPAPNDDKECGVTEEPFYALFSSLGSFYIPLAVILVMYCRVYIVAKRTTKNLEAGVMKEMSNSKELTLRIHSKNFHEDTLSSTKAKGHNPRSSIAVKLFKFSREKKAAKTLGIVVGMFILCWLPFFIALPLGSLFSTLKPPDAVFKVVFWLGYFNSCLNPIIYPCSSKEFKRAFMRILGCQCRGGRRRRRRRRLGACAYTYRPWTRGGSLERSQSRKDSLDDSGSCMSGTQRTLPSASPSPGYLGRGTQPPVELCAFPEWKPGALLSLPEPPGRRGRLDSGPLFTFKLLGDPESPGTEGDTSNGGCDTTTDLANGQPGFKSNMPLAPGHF

Canis familiaris [11] = assay: Uroselectivity was determined by measuring effective dose required for 20 mmHg increase of mean arterial pressure (MAP) in vivo in dog; format: functional, Canis lupus familiaris, Artery
How it was run: (§3)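 Dog model recording intraurethral pressure (IUP) and mean arterial pressure (MAP) simultaneously. Increasing iv doses given, maximal effect of each dose taken. Doses giving a 5 mmHg rise in IUP (ED Δ5) or 20 mmHg rise in MAP (ED Δ20) were calculated, in nmol/kg ± SEM, n ≥ 4 (2 or 3 where footnoted).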

Canis familiaris [12] = assay: Uroselectivity was determined by measuring effective dose required for 5 mmHg increase of intraurethral pressure (IUP) in vivo in dog; format: functional, Canis lupus familiaris; how it was run: as §3
Canis familiaris [13] = species: Canis familiaris; assay: Ratio of MAP ED delta20 to that of IUP ED delta5
[14] = target: T6, Alpha-1A adrenergic receptor (Oryctolagus cuniculus); assay: Functional agonism of the compounds to constrict tissue containing the alpha-1A adrenergic receptor in rabbit urethra; format: tissue-based; how it was run: as §2
[15] = target: T8, Alpha-2A adrenergic receptor (Rattus norvegicus) (UniProt P22909); assay: Functional agonism to constrict tissue containing alpha-2A adrenergic receptor in rat prostatic vas deferens; format: tissue-based
T8 sequence (whole entry): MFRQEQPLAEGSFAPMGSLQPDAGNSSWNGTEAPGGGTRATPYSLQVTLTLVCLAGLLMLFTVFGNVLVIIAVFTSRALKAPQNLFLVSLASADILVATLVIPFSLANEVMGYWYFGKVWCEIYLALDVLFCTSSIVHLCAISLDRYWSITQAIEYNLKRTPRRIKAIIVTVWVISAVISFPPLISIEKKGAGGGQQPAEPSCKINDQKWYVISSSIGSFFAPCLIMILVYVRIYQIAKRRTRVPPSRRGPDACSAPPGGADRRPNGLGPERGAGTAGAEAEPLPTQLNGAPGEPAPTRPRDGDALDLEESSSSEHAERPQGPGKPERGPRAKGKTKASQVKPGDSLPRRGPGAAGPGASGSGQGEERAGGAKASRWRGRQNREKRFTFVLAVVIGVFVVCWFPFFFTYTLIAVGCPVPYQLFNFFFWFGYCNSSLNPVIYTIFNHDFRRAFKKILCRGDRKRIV

[16] = Selectivity is ratio of efficacy of alpha-2A to that of alpha1A adrenoceptor; format: functional
[17] = target: T8, Alpha-2A adrenergic receptor (Rattus norvegicus); assay: Efficacy relative to clonidine to constrict tissue containing the alpha-2A adrenergic receptor in rat prostatic vas deferens
[18] = target: T7, Alpha-1B adrenergic receptor (Rattus norvegicus); assay: Functional agonism of the compounds to constrict tissue containing the alpha-1B adrenergic receptor in rat spleen; format: tissue-based
How it was run: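 Agonist dose–response curves were run on isolated tissue: rabbit urethra for α1A, rat spleen for α1B, and rat aorta for α1D.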

SMILES | Ki [1] [nM] | Selectivity [2] | Selectivity [3] | Ki [4] [nM] | Ki [5] [nM] | Ki [6] [nM] | Selectivity (Rattus norvegicus) | Selectivity [7] | Ki [8] [nM] | Efficacy [9] [%] | Efficacy [10] [%] | ED delta20 (Canis familiaris [11]) [nM/kg] | ED delta5 (Canis familiaris [12]) [nM/kg] | Ratio (Canis familiaris [13]) | pD2 [14] | pD2 [15] | Selectivity [16] | Efficacy [17] [%] | pD2 [18]
COC(=O)Nc1cccc2c1CCCC2c1c[nH]cn1 (configuration not stated) | 148 | 100 | 30 |  |  |  |  |  |  |  |  |  |  |  |  |  |  |  | 
Oc1cccc2c1CCCC2c1c[nH]cn1 (configuration not stated) | 115 | 3 | 1 | 8.71 | 30.9 | 145 | 0.1 | 0.2 | 3.8 |  |  |  |  |  |  |  |  |  | 
CS(=O)(=O)Nc1c(O)ccc2c1CCCC2c1c[nH]cn1 (configuration not stated) |  |  |  | 44.7 |  |  |  |  | 47.9 | 104 | 94 | 0.16 | 0.18 | 1 |  |  |  |  | 
CN(C)S(=O)(=O)Nc1cccc2c1CCCC2c1c[nH]cn1 (configuration not stated) | 977 | 20 | 3 |  |  | > 10000 |  |  |  |  |  |  |  |  |  |  |  |  | 
CCS(=O)(=O)Nc1cccc2c1CCCC2c1c[nH]cn1 (single isomer, unassigned; (+)) |  | 30 | 20 | 132 |  | 1320 | 40 | 3 | 1700 | 71 |  | 34 |  | 3.3 | 6.77 | 5.95 | 7 | 66 | 
COc1ccc(NS(C)(=O)=O)c2c1C(c1c[nH]cn1)CCC2 (configuration not stated) |  | > 6 | > 6 |  | > 10000 | > 10000 |  |  |  | 57 | 26 | 1850 |  | 2.6 | 4.81 |  |  |  | 4.74
